According to ChEMBL document CHEMBL3871276, “Synthesis, antiamoebic and molecular docking studies of furan-thiazolidinone hybrids” (Eur J Med Chem, 2016):

Columns and labels:
[1] = test system: Entamoeba histolytica; test: Antiamoebic activity against Entamoeba histolytica HM-1:IMSS trophozoites after 72 hrs by eosin staining based microdilution method; format: functional
How it was run: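 Trophozoites grown in Diamond TYIS-33 medium. Compounds in DMSO, 1 mg/mL stock, two-fold serial dilutions. 1.7 x 10⁴ organisms/well, plate gassed with nitrogen 10 min, 37 °C for 72 h. Wells washed with 0.9% NaCl, fixed with methanol, stained with 0.5% eosin for 15 min, dye released with 0.1 N NaOH, OD 490 nm. IC50 from linear regression of % inhibition vs log dose. Triplicate wells, repeated thrice.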

[2] = Inhibition of Entamoeba histolytica O-acetyl-L-serine sulfohydrolase preincubated with enzyme followed by TNB substrate addition measured after 30 mins by UV-Visible spectrophotometric method; settings: in the assay text read “OAS substrate” for “TNB substrate”
How it was run: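 Recombinant EhOASS (90 μg) in 100 mM HEPES pH 7.0 with […], inhibitor 0.25–500 μM, preincubated 30 min at room temperature. Reaction started with O-acetyl-L-serine. TNB disappearance followed at 412 nm. % decrease in activity taken relative to the uninhibited reaction. IC50 from % inhibition vs log inhibitor concentration.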

[3] = molecular target: T1, Thioredoxin reductase (Entamoeba histolytica, UniProt C4LW95); test: Inhibition of Entamoeba histolytica thioredoxin reductase
T1 sequence (C4LW95 whole entry): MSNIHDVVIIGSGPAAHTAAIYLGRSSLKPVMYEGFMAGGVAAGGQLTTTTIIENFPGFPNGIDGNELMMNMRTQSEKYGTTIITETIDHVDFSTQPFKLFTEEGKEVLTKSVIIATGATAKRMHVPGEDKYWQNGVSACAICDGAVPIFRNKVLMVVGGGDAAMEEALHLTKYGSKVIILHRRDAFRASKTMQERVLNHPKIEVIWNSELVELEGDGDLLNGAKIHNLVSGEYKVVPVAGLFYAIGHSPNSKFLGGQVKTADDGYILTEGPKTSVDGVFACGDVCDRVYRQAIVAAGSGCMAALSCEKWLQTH

[4] = Cytotoxicity against CHO cells assessed as reduction in cell viability at 2.5 to 25 uM after 72 hrs by MTT assay; format: toxicity, cell-based, Cricetulus griseus; settings: chinese hamster
How it was run: (§1)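 Chinese hamster ovary cells in RPMI with 10% FBS and 1% penicillin-streptomycin-neomycin. 5,000 cells/well, in triplicate, exposed to compound or vehicle DMSO at 37 °C, 5% CO2 for 48 h or 72 h. MTT (5 mg/mL in PBS) added for 4 h, formazan dissolved in DMSO, absorbance at 570 nm. Viability expressed as % of DMSO control.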

[5] = Cytotoxicity against CHO cells assessed as reduction in cell viability after 72 hrs by MTT assay; format: toxicity, cell-based, Cricetulus griseus; settings: for IC50 at 72 h: Chinese hamster, CHO cells; for Activity: chinese hamster, cho, 72 h; how it was run: as §1
[6] = Cytotoxicity against CHO cells assessed as reduction in cell viability at 2.5 to 50 uM after 48 hrs by MTT assay; format: toxicity, cell-based, Cricetulus griseus; settings: chinese hamster; how it was run: as §1
[7] = Cytotoxicity against CHO cells assessed as reduction in cell viability at 50 uM after 72 hrs by MTT assay; format: toxicity, cell-based, Cricetulus griseus; settings: chinese hamster; how it was run: as §1
[8] = Cytotoxicity against CHO cells assessed as reduction in cell viability at 100 uM after 48 hrs by MTT assay; format: toxicity, cell-based, Cricetulus griseus; settings: chinese hamster; how it was run: as §1
[9] = Cytotoxicity against CHO cells assessed as reduction in cell viability after 48 hrs by MTT assay; format: toxicity, cell-based, Cricetulus griseus; settings: for IC50 at 48 h: Chinese hamster, CHO cells; for Activity: chinese hamster, cho, 48 h; how it was run: as §1

Row | IC50 [1] [µM] | Ki [2] [µM] | Ki [3] [µM] | Structure (SMILES) | Activity [4] | IC50 at 72 h [5] [µM] | Activity [5] | Activity [6] | Activity [7] | Activity [8] | IC50 at 48 h [9] [µM] | Activity [9]
1 | 8.22 |  |  | S=C(NCc1ccco1)Nc1ccccc1 |  |  |  |  |  |  |  | 
2 | 2.97 | 343 | 27 | O=C1/C(=C/c2ccc3c(c2)OCO3)S/C(=N\c2ccccc2)N1Cc1ccco1 |  |  |  |  |  |  |  | 
3 | 2.03 | 149 | 4.66 | CCOc1ccc(/C=C2\S/C(=N\c3ccccc3)N(Cc3ccco3)C2=O)cc1 |  |  |  |  |  |  |  | 
4 | 0.47 |  | 0.68 | COc1ccc(/C=C2\S/C(=N\c3ccccc3)N(Cc3ccco3)C2=O)cc1OC | Non-Toxic | > 250 | Dose-dependent effect | Non-Toxic | Non-Toxic | Non-Toxic | > 400 | Dose-dependent effect
5 |  | 25.6 |  | O=C(CSc1nc(O)cc(=O)[nH]1)c1c[nH]c2ccccc12 |  |  |  |  |  |  |  | 
6 | 0.27 |  | 0.39 | O=C1/C(=C/c2ccccn2)S/C(=N\c2ccccc2)N1Cc1ccco1 | Non-Toxic | > 250 | Dose-dependent effect | Non-Toxic | Non-Toxic | Non-Toxic | > 400 | Dose-dependent effect
7 | 1.48 |  | 2.82 | Cc1ccc(/C=C2\S/C(=N\c3ccccc3)N(Cc3ccco3)C2=O)cc1 | Non-Toxic | 185 | Dose-dependent effect | Non-Toxic |  |  | 421 | Dose-dependent effect
8 | 1.35 |  | 2.07 | COc1ccc(/C=C2\S/C(=N\c3ccccc3)N(Cc3ccco3)C2=O)cc1 | Non-Toxic | > 250 | Dose-dependent effect | Non-Toxic |  |  | > 400 | Dose-dependent effect
9 | 3.57 | 2240 | 337 | O=C1CS/C(=N\c2ccccc2)N1Cc1ccco1 |  |  |  |  |  |  |  | 
10 | 2.25 | 58 | 10.9 | O=C1/C(=C/c2ccccc2)S/C(=N\c2ccccc2)N1Cc1ccco1 |  |  |  |  |  |  |  | 
11 | 1.24 |  | 1.05 | COc1cc(/C=C2\S/C(=N\c3ccccc3)N(Cc3ccco3)C2=O)cc(OC)c1OC | Non-Toxic | > 250 | Dose-dependent effect | Non-Toxic |  |  | > 400 | Dose-dependent effect
12 | 2.87 | 98.6 | 16.1 | O=C1/C(=C/c2ccc([N+](=O)[O-])cc2)S/C(=N\c2ccccc2)N1Cc1ccco1 |  |  |  |  |  |  |  | 
13 | 2.2 | 54.8 | 5.68 | CC(C)Oc1ccc(/C=C2\S/C(=N\c3ccccc3)N(Cc3ccco3)C2=O)cc1 |  |  |  |  |  |  |  | 
14 | 0.67 |  | 0.69 | COc1ccc(OC)c(/C=C2\S/C(=N\c3ccccc3)N(Cc3ccco3)C2=O)c1 | Non-Toxic | > 250 | Dose-dependent effect | Non-Toxic | Non-Toxic | Non-Toxic | > 400 | Dose-dependent effect
15 | 2.33 | 84.3 | 6.23 | O=C1/C(=C/c2ccc(Cl)cc2)S/C(=N\c2ccccc2)N1Cc1ccco1 |  |  |  |  |  |  |  | 
16 | 1.04 |  | 0.73 | O=C1/C(=C/c2ccc(O)cc2)S/C(=N\c2ccccc2)N1Cc1ccco1 | Non-Toxic | > 250 | Dose-dependent effect | Non-Toxic |  |  | 400 | Dose-dependent effect
17 | 1.95 | 46.8 | 3.56 | O=C1/C(=C/c2cccc([N+](=O)[O-])c2)S/C(=N\c2ccccc2)N1Cc1ccco1 |  |  |  |  |  |  |  | 
18 | 1.95 | 45.8 | 3.16 | O=C1/C(=C/c2cccc(Cl)c2)S/C(=N\c2ccccc2)N1Cc1ccco1 |  |  |  |  |  |  |  | 
19 |  |  | 2.88 | Cc1ncc([N+](=O)[O-])n1CCn1cc(-c2ccccn2)nn1 |  |  |  |  |  |  |  | 
20 |  | 42.6 | 3.3 | Cc1ncc([N+](=O)[O-])n1CCO [METRONIDAZOLE] | Non-Toxic | 280 |  | Non-Toxic |  |  | > 400 | 
